# Screening results from PubChem.
# The list is not random: actives were taken first. Their share in the collection is about 4.1%.
# KCNQ1 block = blocks the human KCNQ1 potassium channel; P51787; 310,000 compounds, 1.3% hits; B-score at 10 µM; CHO-K1 KCNQ1, FluxOR thallium flux fluorescence; stronger effect = higher value;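 active = compounds whose thallium flux B-score, printed positive for inhibition, exceeds three library SD while starting fluorescence stays within three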;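 also: channel opened by potassium depolarization with thallium stimulus after 20 min compound exposure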
# hERG rescue = hERG (human) protection from proarrhythmic block; Q12809; CHO-hERG, FluxOR thallium flux, dofetilide IC70 present; activation (rescue from dofetilide block), less the hit threshold, % at 10 µM; 310,000 compounds, 0.51% hits;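 active = activation above the mean of controls blocked by dofetilide plus 5 SD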;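 also: thallium influx through hERG after potassium depolarization seen as dye fluorescence rise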
# Target sequence (Q12809 whole entry, looked up): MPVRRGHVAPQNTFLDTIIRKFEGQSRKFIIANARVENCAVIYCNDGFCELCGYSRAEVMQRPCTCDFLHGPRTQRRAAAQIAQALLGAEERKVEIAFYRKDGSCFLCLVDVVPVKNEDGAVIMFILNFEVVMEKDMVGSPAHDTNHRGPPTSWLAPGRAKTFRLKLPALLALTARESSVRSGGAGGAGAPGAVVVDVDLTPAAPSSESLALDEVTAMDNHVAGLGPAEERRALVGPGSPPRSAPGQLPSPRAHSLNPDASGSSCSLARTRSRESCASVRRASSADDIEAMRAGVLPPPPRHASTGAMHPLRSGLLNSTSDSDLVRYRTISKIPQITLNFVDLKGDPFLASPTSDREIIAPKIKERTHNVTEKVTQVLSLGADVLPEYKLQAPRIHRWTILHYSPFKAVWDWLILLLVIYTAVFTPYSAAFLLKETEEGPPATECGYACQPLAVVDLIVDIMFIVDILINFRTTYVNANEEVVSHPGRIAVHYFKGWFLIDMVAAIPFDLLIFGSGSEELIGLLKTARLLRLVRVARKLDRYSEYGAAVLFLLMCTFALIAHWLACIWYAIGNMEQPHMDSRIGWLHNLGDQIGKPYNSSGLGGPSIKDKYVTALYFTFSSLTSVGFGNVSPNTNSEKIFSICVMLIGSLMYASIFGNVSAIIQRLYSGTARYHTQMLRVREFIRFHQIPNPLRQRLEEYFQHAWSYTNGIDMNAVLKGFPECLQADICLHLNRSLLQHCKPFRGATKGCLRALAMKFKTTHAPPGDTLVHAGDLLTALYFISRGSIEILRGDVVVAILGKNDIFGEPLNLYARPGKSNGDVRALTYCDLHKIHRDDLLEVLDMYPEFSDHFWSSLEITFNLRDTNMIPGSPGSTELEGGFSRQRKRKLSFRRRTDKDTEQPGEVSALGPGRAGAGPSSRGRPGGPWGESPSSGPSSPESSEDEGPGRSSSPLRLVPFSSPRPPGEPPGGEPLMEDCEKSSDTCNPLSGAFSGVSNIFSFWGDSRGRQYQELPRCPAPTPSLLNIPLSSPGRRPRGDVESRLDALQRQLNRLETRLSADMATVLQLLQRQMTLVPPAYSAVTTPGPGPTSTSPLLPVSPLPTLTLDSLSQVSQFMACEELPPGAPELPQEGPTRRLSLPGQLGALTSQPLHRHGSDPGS
# KCNQ1 pot = potentiators or activators of human KCNQ1 potassium channel; P51787; B-score at 10 µM; 310,000 compounds, 0.35% hits; CHO-K1 KCNQ1, thallium flux FluxOR fluorescence; stronger effect = higher value; AID 2648;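 active = fluorescence ratio B-score, a plate-corrected score, at least three library SD, with initial intensity B-score within 5 SD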
#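 Assay system: CHO-K1 cells stably expressing KCNQ1; Medium: assay buffer with matched DMSO; Also added: K+/Tl+ depolarizing stimulus; Dosing: single dose; Timing: dye 90 min, compound 20 min, room temperature; Measured by: kinetic FluxOR thallium fluorescence, 10-s 1-Hz baseline, 110-s post-stimulus read; Read-out: peak-minus-minimum fluorescence over initial fluorescence, negative-control normalized, B-scored.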
# Cl transport mod = KCC2 (human) Cl- transport modulation; 190,000 compounds, 2.2% hits; KCC2 cells, thallium flux FluoZin-2 fluorescence; Q9H2X9; AID 1456; B-score of Tl+ flux slope (higher = more flux/activation; lower = inhibition) at 10 µM;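 active = thallium flux slope and its plate-corrected score both differing from the plate sample mean at a set confidence after two filtering rounds, in either direction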;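 also: slope of fluorescence scaled to starting intensity during 10 to 20 s after thallium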
# KCNK9 inh = inhibitors of human KCNK9 two-pore domain potassium channel | B-score at 10 µM | HEK293 KCNK9, FluxOR thallium flux fluorescence; stronger effect = lower value | Q9NPC2 | 310,000 compounds, 1.2% hits;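 active = ratio B-score over 3 SD below the library mean, with starting fluorescence within 5 SD of its mean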;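 also: negative B-score means less thallium flux so channel inhibition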
# KCNK3 block = human KCNK3 channel inhibition, primary screen. 340,000 compounds, 0.84% hits. CHO-KCNK3 thallium flux, FluxOR fluorescence; stronger effect = lower value. AID 602410. B-score at 10 µM. O14649;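 active = B-score under library mean minus 4 SD, starting fluorescence ratio at most library mean plus 5 SD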;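 also: more negative B-score means stronger inhibition of thallium flux through KCNK3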
# KCC2 sec1 = KCC2 (human) modulation, secondary assay; normalised thallium flux (F/F0 slope) at 10 µM; shares compounds with Cl transport mod; HEK293-KCC2, thallium flux, FluoZin2 fluorescence; stronger effect = higher value; AID 1713; 3,700 compounds, 15% hits;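 active = thallium flux slope above the same plate's solvent-only control mean plus 3 SD; inconclusive = the two replicate wells disagree; inactive = no significant difference from solvent-only control wells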
# KCC2 bumet counter = bumetanide-insensitive thallium flux in KCC2 cells with ouabain, counter-screen; normalized thallium flux at 10 µM; HEK293-KCC2 + bumetanide/ouabain, thallium flux FluoZin2; stronger effect = higher value; shares compounds with Cl transport mod; 3,700 compounds, 49% hits;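 active = thallium entry rate above the same plate's blocked-transporter control wells by more than 3 SD; inconclusive = the two repeat wells disagree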;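 also: raw slope of fluorescence over initial fluorescence between 10 and 20 s after thallium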
# KCC2 sec2 = KCC2 (human) modulation, second secondary assay | shares compounds with Cl transport mod | HEK293-KCC2, thallium flux FluoZin2 fluorescence; actives lie on both sides; F/F0 rise rate, 10–20 s post-thallium | normalized thallium flux at 10 µM | 3,700 compounds, 23% hits | AID 1715;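 active = thallium flux slope more than 3 SD above or below the plate's solvent-only control mean, mostly below; inconclusive = the two repeat wells disagreed; inactive = no significant shift from solvent-only controls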
# HEK293 Tl flux = counter-screen for KCC2 modulators: effect in parental HEK293 cells. thallium flux rate (normalised fluorescence) at 10 µM. AID 1716. 3,700 compounds, 46% hits. thallium flux FluoZin2, ouabain; baseline-ratio fluorescence slope, 10–20 s after thallium. shares compounds with Cl transport mod;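 active = thallium flux rate significantly above the same plate's solvent-only control wells, beyond their mean plus 3 SD; inconclusive = the two replicate wells gave conflicting results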
# KCC2 retest ouab = confirmation of human KCC2 modulators with ouabain; HEK293-KCC2, thallium flux FluoZin2 fluorescence; bidirectional: low = inhibitor, high = activator; raw Tl+ flux slope (below DMSO = inhibition, above = activation) at 10 µM; 3,700 compounds, 48% hits; shares compounds with Cl transport mod; AID 1717;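 active = thallium flux slope beyond 3 SD from same-plate DMSO control mean in most replicates, usually higher, sometimes lower; inconclusive = repeat tests gave conflicting results; inactive = no significant difference from controls in most replicates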;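 also: slope of initial-normalized fluorescence between seconds 10 and 20 after thallium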
# HEK counter2 = acts in parental HEK cells, second KCC2 counter-screen | shares compounds with Cl transport mod | HEK293 parental, thallium flux FluoZin-2 fluorescence slope | thallium flux slope at 10 µM | 3,700 compounds, 33% hits | AID 1718;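 active = thallium flux slope above the same plate's solvent-control mean plus 3 SD in both duplicate wells; inconclusive = duplicate wells that disagreed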;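 also: run without ouabain in cells lacking the KCC2 cotransporter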
# Numbers stand for hits; – = inactive; ? = inconclusive; · = not tested or not shown.
SMILES,KCNQ1 block,hERG rescue,KCNQ1 pot,Cl transport mod,KCNK9 inh,KCNK3 block,KCC2 sec1,KCC2 bumet counter,KCC2 sec2,HEK293 Tl flux,KCC2 retest ouab,HEK counter2
O=C(CC(C(=O)O)N1CCOCC1)Nc1ccc(Cl)cc1 (stereo not drawn),–,–,–,·,–,–,·,·,·,·,·,·
CCOC(=O)c1c(C)[nH]c(C(=O)OCc2ccccc2F)c1C,–,–,–,·,–,–,·,·,·,·,·,·
CCOC(=O)C1CCCN(C(=O)CCCn2nc(C)n3c(cc4sccc43)c2=O)C1 (stereo not drawn),–,–,–,-4.2,–,–,–,0.0088,–,–,–,–
COc1ccc(-n2cnnc2SCC(=O)Nc2cc(S(=O)(=O)N3CCCCC3)ccc2C)cc1,–,–,–,-4.4,–,–,–,–,0.026,–,0.014,–
O=C(/C=C/c1ccccc1)NC(NC(=S)Nc1cccc(Cl)c1)C(Cl)(Cl)Cl (stereo not drawn),–,–,–,·,–,–,·,·,·,·,·,·
COc1ccc(-c2csc(NC(=S)NC(=O)c3cccs3)n2)cc1OC,–,–,11,31,-7.9,–,0.01,0.046,0.056,0.044,0.048,0.044
CCOC(=O)CC1=C(C(=O)OCC)C(c2cccnc2)C(C#N)=C(N)O1 (stereo not drawn),–,–,–,–,–,–,·,·,·,·,·,·
O=C(O)CCCN(Cc1cccc(Br)c1)S(=O)(=O)c1ccc(Br)cc1,–,–,–,-5.5,–,–,–,–,0.029,–,0.012,–
O=C(CSc1nnc2sc3ccccc3n12)NCc1ccco1,–,–,–,–,–,–,·,·,·,·,·,·
O=C(CSCc1ccccc1)N1CCN(c2ccccc2)CC1,–,–,–,–,–,–,·,·,·,·,·,·
COc1cc2[nH]c(=O)n(CCC(=O)NCc3cccnc3)c(=O)c2cc1OC,–,–,–,–,–,–,·,·,·,·,·,·
CC(=O)c1cccc(NC(=O)C(C)OC(=O)C2CCC2)c1 (stereo not drawn),–,–,–,·,–,–,·,·,·,·,·,·
CCN(CC)S(=O)(=O)c1ccc(Cl)c(OC)c1,–,–,–,·,–,–,–,–,–,–,–,–
Cc1nonc1NC(=O)CSc1ccc(-c2ccccc2)nn1,–,–,–,-8,–,–,–,–,0.022,–,?,–
CC1=C(C(=O)Nc2ccccc2)C(c2ccco2)C(C#N)=C(SCC(=O)Nc2cccc(C)c2C)N1 (stereo not drawn),–,–,–,–,–,–,·,·,·,·,·,·
CCOC(=O)Cn1c(S(=O)(=O)Cc2ccccc2)nc2ccccc21,–,–,–,–,–,–,·,·,·,·,·,·
CC1=NN(C(=O)c2csc(C)c2C)C(O)(C(F)(F)F)C1 (stereo not drawn),–,–,–,–,–,–,·,·,·,·,·,·
CCOC(=O)CC1C(=O)NCCN1c1nc2ccc(C)cn2c(=O)c1/C=C1\SC(=S)N(C(C)CC)C1=O (stereo not drawn),–,–,–,–,–,·,·,·,·,·,·,·
CNC(=O)CSc1nc(N)c2c3c(sc2n1)CCC3,–,–,–,-5.8,–,–,–,–,–,–,–,–
O=C(N/N=C\c1ccc(Cl)s1)C1COc2ccccc2O1 (stereo not drawn),–,–,–,11.6,–,–,–,0.0113,–,?,?,–
CCC1CCCCN1C(=S)NC(=O)c1cc(Br)ccc1Cl (stereo not drawn),·,·,·,·,·,–,·,·,·,·,·,·
CC(CCc1ccccc1)NC(=O)C(Cc1ccccc1)NS(=O)(=O)c1cccs1 (stereo not drawn),–,–,–,-3.6,–,–,–,–,?,?,0.015,–
CCCCNC(=O)c1cccc(S(=O)(=O)N2CC3(C)CC2CC(C)(C)C3)c1 (stereo not drawn),·,·,·,·,·,–,·,·,·,·,·,·
CSCCC(NC(=O)c1ccc([N+](=O)[O-])cc1Cl)C(=O)OCC(=O)NCCCc1ccccc1 (stereo not drawn),–,–,–,-4.3,–,–,–,?,0.026,–,?,–
O=C(c1ccc(COc2ccccc2Br)o1)N1CCCCCC1,–,–,–,·,–,–,–,0.0033,?,0.00626,0.0161,?
SMILES,KCNQ1 block,hERG rescue,KCNQ1 pot,Cl transport mod,KCNK9 inh,KCNK3 block,KCC2 sec1,KCC2 bumet counter,KCC2 sec2,HEK293 Tl flux,KCC2 retest ouab,HEK counter2
COc1ccc2[nH]c(=O)c(CN(Cc3nnnn3Cc3ccco3)C3CCCCC3)cc2c1,–,–,–,·,–,–,·,·,·,·,·,·
CCc1n[nH]c(=S)n1/N=C/c1ccc(N(C)c2ccccc2)cc1,–,–,–,9.5,–,–,–,0.019,–,0.029,0.026,–
O=C(c1ccc(S(=O)(=O)c2cccc(Cl)c2)c([N+](=O)[O-])c1)N1CCN(c2ccccn2)CC1,–,–,–,-5,–,–,–,–,0.022,–,?,–
O=C(NC(=S)N1CCN(c2nc(-c3ccccc3)cs2)CC1)c1cccnc1,–,–,–,34,–,–,0.028,0.11,?,0.041,0.07,0.015
Cc1c(N=C2Nc3cccc4cccc2c34)c(=O)n(-c2ccccc2)n1C,–,–,–,-2.9,–,–,?,–,0.026,–,0.016,–
O=C(NNC(=S)NC1CCCCC1)c1cccc(S(=O)(=O)Nc2ccccc2Cl)c1,–,–,–,–,–,–,·,·,·,·,·,·
Cc1ncnc(N)c1CCCNc1ccccc1,·,·,·,·,·,–,·,·,·,·,·,·
CN(CC(=O)NCc1cccnc1)S(=O)(=O)c1ccc(F)cc1,–,–,–,·,–,–,·,·,·,·,·,·
Cc1ccc(NC(=O)CSc2nnc(Cc3ccccc3)o2)cc1,–,–,–,–,–,–,·,·,·,·,·,·
O=C(c1ccccc1)c1ccccc1N/C=C/c1nnnn1-c1ccccc1,–,–,–,–,–,–,·,·,·,·,·,·
CCOC(=O)c1ccc(NC(=S)NC2CCCC2)cc1,–,–,–,–,–,–,·,·,·,·,·,·
CC(C)(C)Nc1nc(OCC(F)(F)F)nc(OCC(F)(F)F)n1,–,–,–,-2.76,–,–,–,–,–,–,0.0149,–
NCCCC(=O)N1c2ccccc2Sc2ccc(Cl)cc21,–,–,–,·,–,–,·,·,·,·,·,·
Cc1ccc(C2=NC3(CCCC3)NC2=S)cc1,–,–,–,5.6,–,–,–,0.019,–,0.011,–,?
NNc1nc2ccccc2nc1C(F)(F)F,–,–,–,–,–,–,·,·,·,·,·,·
